Source: ChEMBL document CHEMBL3044971, “Dialkoxybenzene and dialkoxyallylbenzene feeding and oviposition deterrents against the cabbage looper, Trichoplusia ni: potential insect behavior control agents” (J Agric Food Chem, 2010)

Key:
Trichoplusia ni [1] = assay: Oviposition deterrent activity against adult female Trichoplusia ni (cabbage looper) moths introduced along with male moths into oviposition cage containing compound pretreated cabbage leaves assessed as eggs laying on the leaf disks at 0.25% after 48 hr; format: functional
Summary of the method: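 Choice test: one male and one female moth were caged with a control and a treated cabbage leaf (~100-110 cm²). Each side was sprayed with 0.5 mL MeOH or methanolic test solution at 0.25%. Values are mean ± SE, N = 35-40.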

Trichoplusia ni [2] = assay: Feeding deterrent activity against freshly molted third-instar larval stage of Trichoplusia ni (cabbage looper) in compound pretreated cabbage leaves after 3 to 5 hr by leaf disk choice bioassay; format: functional, organism-based
Summary of the method: (§1)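 Leaf-disk choice test on greenhouse cabbage (Stonehead) leaves from 5-6-week plants. Freshly molted third-instar T. ni from a diet-reared colony (>50 generations) were starved 4-5 h. One disk had 10 μL test solution painted on each side, the other carrier solvent only. There were 25 larvae per treatment. Run ended at ~50% control disk eaten (3-5 h). Deterrence = (C−T)/(C+T)×100 from consumed areas.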

Trichoplusia ni [3] = assay: Feeding deterrent activity against freshly molted third-instar larval stage of Trichoplusia ni (cabbage looper) in compound pretreated cabbage leaves at 50 ug/cm2 after 3 to 5 hr by leaf disk choice bioassay; format: functional; summary of the method: as §1
Trichoplusia ni [4] = conditions: in vivo, 24 h

SMILES	Activity (Trichoplusia ni [1]) [%]	DC50 (Trichoplusia ni [2]) [microg/cm2]	Activity (Trichoplusia ni [3]) [%]	mortality (Trichoplusia ni [4]) [%]
C=CCc1cccc(OC)c1O	7	20.6	100	17
C=CCc1cc(OCC)ccc1OCCC	21	33	65	17
C=CCc1cccc(OCCCC)c1OCC	31	20	100	27
C=CCOc1ccc(OCCC)cc1CC=C			29	
C=CCOc1c(CC=C)cccc1OCC			22	7
C=CCOc1ccc(OCCC(C)C)cc1CC=C			29	
C=CCOc1cccc(OC)c1	9	34	66	33
C=CCc1cccc(OCC)c1O	7	20.6	100	17
C=CCOc1ccc(OCCC)cc1 [1-allyloxy-4-propoxybenzene]	21	0.5	100	
C=CCOc1c(CC=C)cccc1OCCC(C)C			22	7
C=CCc1cc(OCC)ccc1OCC	64	22	66	3.3
C=CCc1cc(OCCC)ccc1OCC	64	22	66	3.3
CCCOc1cccc(OCCC(C)C)c1 [3-PROPOXY-1-ISOPENTOXYBENZENE]	9	17	97	10
C=CCc1cc(OCCC(C)C)ccc1OC	37	19	68	17
C=CCc1cccc(OCCC(C)C)c1OCC	31	20	100	27
C=CCOc1ccccc1OCCCC [1-allyloxy-2-butoxybenzene]	35	17	92	19
C=CCc1cc(OC)ccc1OCCC(C)C	20	15	83	27
C=CCc1cc(OCCC(C)C)ccc1O	51	57	51	3.3
C=CCc1cc(OCC)ccc1O	51	57	51	3.3
C=CCc1cccc(OCCC(C)C)c1OCCCC			6	1
CCCOc1ccc(OCC)cc1 [4-ETHOXY-1-PROPOXYBENZENE]	10	33.3	100	17
C=CCc1cccc(OCCC(C)C)c1OC	32	15.5	100	17
C=CCc1ccc(OC)c(OC)c1 [METHYLEUGENOL]	-22	26	64	
C=CCc1cc(OCCC(C)C)ccc1OCC	64	22	66	3.3
C=CCc1cccc(OCCC)c1O	7	20.6	100	17

SMILES	Activity (Trichoplusia ni [1]) [%]	DC50 (Trichoplusia ni [2]) [microg/cm2]	Activity (Trichoplusia ni [3]) [%]	mortality (Trichoplusia ni [4]) [%]
C=CCc1cccc(OCCC(C)C)c1OCCC(C)C			22	7
C=CCc1cccc(OCCC)c1OCCC(C)C			22	7
C=CCc1cc(OCCC(C)C)ccc1OCCC	21	33	65	17
C=CCOc1c(CC=C)cccc1OC			22	7
C=CCc1ccc(OCCCC)c(OC)c1 [N-BUTYLEUGENOL]	34	12	92	15
C=CCc1cc(OC)ccc1O	51	57	51	3.3
C=CCc1cc(OCCC)ccc1O	51	57	51	3.3
C=CCc1cc(OCC)ccc1OCCCC	-14		23	
C=CCc1cccc(OCC)c1OC	32	15.5	100	17
C=CCc1cc(OCCCC)ccc1OCCC	21	33	65	17
C=CCc1cccc(OCC)c1OCCCC			6	1
C=CCc1cccc(OCC)c1OCC	31	20	100	27
C=CCOc1ccc(OCC)cc1CC=C			29	
C=CCc1cccc(OC)c1OCC	31	20	100	27
C=CCOc1cccc(O)c1 [3-(ALLYLOXY)PHENOL]	5		36	
C=CCc1cccc(OCCC)c1OCCCC			6	1
C=CCc1cc(OC)ccc1OCCC	7	9.4	92	6.4
C=CCc1cc(OCCC(C)C)ccc1OCCCC	-14		23	
C=CCOc1c(CC=C)cccc1OCCCC			22	7
C=CCOc1ccc(OCCCC)cc1CC=C			29	
CCN(CC)C(=O)c1cccc(C)c1 [DIETHYLTOLUAMIDE]	23	47	60	7
C=CCc1cc(OCCCC)ccc1OC	37	19	68	17
C=CCc1ccc(OCCC)c(OC)c1 [PROPYLEUGENOL]	29	19	84	37
C=CCc1cc(OC)ccc1OCC	64	22	66	3.3
C=CCc1ccc(O)c(OC)c1 [EUGENOL]		56	44	30

SMILES	Activity (Trichoplusia ni [1]) [%]	DC50 (Trichoplusia ni [2]) [microg/cm2]	Activity (Trichoplusia ni [3]) [%]	mortality (Trichoplusia ni [4]) [%]
CCOc1ccc2c(c1)CC(C)O2 (stereo not given)	-12	16	100	1
C=CCc1cc(OC)ccc1OC	14	20	80	17
C=CCOc1ccccc1OCCC [1-allyloxy-2-propoxybenzene]	12	12	96	10
C=CCc1cccc(OCCC)c1OC	32	15.5	100	17
C=CCc1cccc(OC)c1OCCC			31	47
C=CCc1cccc(OCC)c1OCCC			31	47
C=CCOc1ccc(OC)cc1CC=C			29	
C=CCc1cc(OCCCC)ccc1OCCCC	-14		23	
C=CCc1cccc(OCCC)c1OCCC			31	47
C=CCc1cccc(OCCCC)c1OCCC			31	47
C=CCc1cccc(OCCC(C)C)c1OCCC			31	47
C=CCc1c(OC)cccc1OCCC	17	14	100	
C=CCc1cc(OCCC)ccc1OCCCC	-14		23	
C=CCc1cccc(OC)c1OCCC(C)C			22	7
C=CCOc1ccc(OCCC(C)C)cc1 [1-allyloxy-4-isopentoxybenzene]	-25			
C=CCOc1c(CC=C)cccc1OCCC			22	7
C=CCc1cccc(OC)c1OCCCC			6	1
C=CCc1cccc(OCCCC)c1OCCC(C)C			22	7
C=CCc1cc(OC)ccc1OCCCC	-14		23	
C=CCOc1cccc(OCCC(C)C)c1	10			
C=CCc1cccc(OCCCC)c1OCCCC			6	1
C=CCOc1ccc(OCC)cc1 [1-allyloxy-4-ethoxybenzene]	17	30	73	
C=CCOc1ccccc1OCCC(C)C	26			
C=CCc1cccc(OCC)c1OCCC(C)C			22	7
